Activity calls are given as the source filed them. The calls are words filed in the database; no cut-off is given here.
What was measured:
[1] = target: T1, DNA repair protein RAD51 homolog 1 (Homo sapiens, UniProt Q06609); assay: Effect on stabilization of Escherichia coli BL21(DE3) expressing human N-terminal 6-histidine/Avi-tagged RAD51-circular pRS306 virion ssDNA nucleoprotein filament at 30 uM after 40 mins in presence of NaCl by SYBR gold staining based agarose gel electrophoresis; type: ADME
T1 sequence (Q06609 whole entry): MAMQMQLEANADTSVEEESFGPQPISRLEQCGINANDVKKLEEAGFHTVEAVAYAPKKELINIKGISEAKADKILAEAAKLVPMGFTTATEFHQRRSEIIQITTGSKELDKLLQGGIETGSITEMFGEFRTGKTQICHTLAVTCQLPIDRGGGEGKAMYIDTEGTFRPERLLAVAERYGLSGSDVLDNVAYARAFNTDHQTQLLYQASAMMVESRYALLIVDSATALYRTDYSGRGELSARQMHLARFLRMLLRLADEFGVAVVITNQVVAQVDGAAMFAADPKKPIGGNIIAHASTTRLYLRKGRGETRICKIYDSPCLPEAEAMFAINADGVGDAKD

[2] = target: T1, DNA repair protein RAD51 homolog 1; assay: Inhibition of Escherichia coli BL21(DE3) expressing human N-terminal 6-histidine/Avi-tagged RAD51 binding to circular pRS306 virion ssDNA preincubated for 40 mins followed by ssDNA addition measured after 5 mins by agarose gel electrophoresis
[3] = target: T1, DNA repair protein RAD51 homolog 1; assay: Inhibition of Escherichia coli BL21(DE3) expressing human N-terminal 6-histidine/Avi-tagged RAD51 binding to 5'-Alexa488-oligo-dT45 ssDNA at 5 to 100 uM preincubated for 40 mins followed by substrate addition measured after 40 mins by fluorescence polarization based microplate method; settings: read-out: Imax
Summary of the method: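 Human RAD51 preincubated with compound in DMSO at 37 °C for 40 min, then 5'-Alexa488-oligo-dT45 added and incubated another 40 min at 37 °C. Buffer: 20 mM HEPES pH 7.5, 2 mM ATP, 10 mM MgCl2, 0.1 mM TCEP. Final: 0.2 µM RAD51, 2.22 nM ssDNA, 30 mM NaCl, 4% DMSO. Fluorescence polarization read at 485/535 nm. IC50 from least-squares dose–response fits with standard error.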

[4] = target: T1, DNA repair protein RAD51 homolog 1; assay: Inhibition of RAD51-mediated homologous recombination in human HEK293-DR-GFP cells transfected with pCBASce expressing I-Sce-I after 24 hrs following transfection by 7-aminoactinomycin D staining based flow cytometry
[5] = target: T1, DNA repair protein RAD51 homolog 1; assay: Inhibition of human N-terminal 6-histidine/Avi-tagged recombinant RAD51 expressed in Escherichia coli BL21(DE3) assessed as D-loop formation using 5'-32P-labeled 90-mer ssDNA as substrate preincubated for 10 mins followed by substrate addition with subsequent incubation with substrate for 5 mins measured after 20 mins in presence of supercoiled pRS306 dsDNA by agarose gel electrophoresis
[6] = target: T2, DNA repair protein RAD51 homolog 1 (Homo sapiens) (UniProt Q06609); settings: 5 to 100 uM
T2 sequence (whole entry): T1 sequence (Q06609 whole entry)

[7] = target: T2, DNA repair protein RAD51 homolog 1 (Homo sapiens); settings: 40 uM
[8] = target: T1, DNA repair protein RAD51 homolog 1; assay: Inhibition of Escherichia coli BL21(DE3) expressing human N-terminal 6-histidine/Avi-tagged RAD51 binding to 5'-Alexa488-oligo-dT45 ssDNA preincubated for 40 mins followed by substrate addition measured after 40 mins by fluorescence polarization based microplate method
Summary of the method: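 Human RAD51 preincubated with compound in DMSO at 37 °C for 40 min, then 5'-Alexa488-oligo-dT45 added and incubated another 40 min at 37 °C. Buffer: 20 mM HEPES pH 7.5, 2 mM ATP, 10 mM MgCl2, 0.1 mM TCEP. IC50 from least-squares dose–response fits with standard error.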

Saccharomyces cerevisiae [9] = assay: (§1) Inhibition of Saccharomyces cerevisiae RAD51 D-loop activity using 5'-32P-labeled 90-mer ssDNA as substrate up to 100 uM preincubated for 10 mins followed by substrate addition with subsequent incubation with substrate for 5 mins measured after 20 mins in presence of supercoiled pRS306 dsDNA by agarose gel electrophoresis
Summary of the method: (§2)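 Yeast Rad51 (1 µM) with Rad52 (2 µM), or E. coli RecA (0.4 µM), preincubated with compound at 37 °C for 10 min. 32P 90-mer ssDNA added with 1 mM MgCl2 for 5 min, then supercoiled pRS306 with MgCl2 raised to 10 mM for 20 min. dsDNA step in 20 mM HEPES pH 7.5, 2 mM ATP, 10 nM ssDNA, 4.5 nM dsDNA. Read by agarose gel and phosphorimaging.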

MCF7 = assay: Cytotoxicity against human MCF7 cells assessed as cell survival treated with ionizing radiation followed by compound addition after 7 to 11 days by crystal violet staining based colony counting method; type: functional
Summary of the method: (§3)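 Cells grown to subconfluence, X-irradiated at 1.5 Gy/min, trypsinized and seeded at 1000–1500 cells/well in complete medium with 0.5% DMSO plus compound at the indicated dose, kept through outgrowth. Incubated 7–11 days until colonies of ≥50 cells. Stained ≥30 min at room temperature in 6% glutaraldehyde + 0.5% crystal violet, then counted automatically. PC-3 grown in DMEM:F12 (1:1) with 10% FCS.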

HEK293 [10] = assay: Effect on RAD51 levels in soluble nuclear fraction of HEK293-DR-GFP cells at 20 uM after 8 hrs by Western blot analysis; type: ADME, cell-based; settings: human, hek293, 8 h
Summary of the method: (§4)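 Subconfluent 293-DR-GFP cells grown with compound for the indicated time. Fractionated at 4 °C: hypotonic buffer on ice 15 min (cytosol); pellet in hypotonic buffer + 0.5 M NaCl 15 min (soluble nuclear); RIPA extraction three times 5 min, insoluble pellet kept (chromatin). Fractions run on 10% SDS-PAGE, blotted to PVDF, probed with rabbit anti-RAD51 (1:2000) or anti-PCNA (1:1000), read by ECL.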

[11] = target: T1, DNA repair protein RAD51 homolog 1; assay: Inhibition of IR-induced RAD51 accumulation in HEK293-DR-GFP cells subnuclear foci at 20 uM after 8 hrs by fluorescence microscopy; type: cell-based
Summary of the method: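 293-DR-GFP cells grown on coverslips for 2 days, X-irradiated at 1.5 Gy/min, fixed after 0, 2, 4 or 8 h outgrowth. Paraformaldehyde fixation and Triton permeabilization. Stained with rabbit anti-RAD51 plus anti-RPA or anti-γH2AX, DAPI counterstain. At least 100 nuclei scored per condition.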

HEK293 [12] = assay: Effect on RAD51 levels in chromatin fraction of HEK293-DR-GFP cells at 20 uM after 8 hrs by Western blot analysis; type: cell-based; settings: human, hek293, 8 h; summary of the method: as §4
Escherichia coli = assay: as §1, with “Escherichia coli RecA” for “Saccharomyces cerevisiae RAD51”; summary of the method: as §2
HEK293 [13] = assay: Effect on RAD51 levels in cytosol of HEK293-DR-GFP cells at 20 uM after 8 hrs by Western blot analysis; type: ADME, cell-based; settings: human; summary of the method: as §4
Saccharomyces cerevisiae [14] = assay: as §1, with “RAD52” for “RAD51”; summary of the method: as §2
HEK293 [15] = assay: Induction of single strand annealing activity in human HEK293-SA-GFP cells transfected with pCBASce expressing I-Sce-I up to 40 uM at 24 hrs post transfection by 7-aminoactinomycin D staining based flow cytometry; type: functional, cell-based
Summary of the method: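 293-DR-GFP (HR) or 293-SA-GFP (SSA) reporter cells electroporated (325 V, 975 µF) with 37.5 µg/mL I-SceI plasmid pCBASce or empty pCAGGS control. Seeded in complete DMEM + 0.5% DMSO with compound added at transfection, grown out 24 h. Cells resuspended with 1 µg/mL 7-AAD for flow cytometry, dead/apoptotic cells gated out, GFP-positive fraction scored among live cells.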

PC-3 = assay: Cytotoxicity against human PC3 cells assessed as cell survival treated with ionizing radiation followed by compound addition after 7 to 11 days by crystal violet staining based colony counting method; type: functional; summary of the method: as §3
U2OS = assay: Cytotoxicity against human U2OS cells assessed as cell survival treated with ionizing radiation followed by compound addition after 7 to 11 days by crystal violet staining based colony counting method; type: functional; summary of the method: as §3
[16] = target: T1, DNA repair protein RAD51 homolog 1; assay: Effect on stabilization of Escherichia coli BL21(DE3) expressing human N-terminal 6-histidine/Avi-tagged RAD51-circular pRS306 virion ssDNA nucleoprotein filament at 100 uM after 40 mins in presence of NaCl by SYBR gold staining based agarose gel electrophoresis; type: ADME

With O=C1C(Cl)=C(N2CCOCC2)C(=O)N1c1ccc(Cl)c(Cl)c1 the Activity [1] was “Active” and the Activity [2] was “Dose-dependent effect”.

For COc1ccc2c(c1)NC(c1ccc(N(C)C)cc1)c1cccn1-2 (stereo in doubt; 1) [listing 1 of 2 here], the Emax [3] was 33%, the IC50 [4] was 13.1 µM and the IC50 [5] was 21.3 µM.

In the case of CN(C)c1ccc(-c2nc3cc(O)ccc3n3cccc23)cc1, the Imax [6] is reported as 91%.

With COc1ccc2c(c1)nc(-c1ccc(N)cc1)c1cccn12 the Imax [6] was 100%.

With COc1ccc2c(c1)nc(-c1ccc(O)cc1)c1cccn12 the Imax [6] was 13%.

C1=C(c2nc3ccccc3n3cccc23)CCCC1 gave an IC50 [5] greater than 100 µM.

Molecule COc1ccc2c(c1)NC(c1ccc(N(C)C)cc1)c1cccn1-2 (stereo in doubt; 1) [listing 2 of 2 here] has an inhibition [7] of 83% and an Imax [6] of 74%.

c1ccc2c(-c3nc4ccccc4n4cccc34)cccc2c1 gave an IC50 [5] greater than 100 µM.

With O=[N+]([O-])c1ccc(-c2nc3cc(O)ccc3n3cccc23)cc1 the IC50 [5] was greater than 100 µM.

In the case of Oc1ccc2c(c1)nc(-c1cccnc1)c1cccn12, the Imax [6] is reported as 53%.

Work on O=[N+]([O-])c1cccc(-c2nc3ccccc3n3cccc23)c1 yielded an IC50 [8] greater than 100 µM and an IC50 [5] greater than 100 µM.

Molecule c1ccc2c(c1)nc(-c1ccncc1)c1cccn12 has an IC50 [8] greater than 100 µM.

For c1ccc2c(c1)nc(-c1ccc(N3CCOCC3)cc1)c1cccn12, the IC50 [8] was greater than 100 µM and the Imax [6] was 68%.

Nc1cccc(-c2nc3ccccc3n3cccc23)c1 gave an IC50 [8] greater than 100 µM.

Work on COc1ccc2c(c1)nc(-c1ccc(N(C)C)cc1)c1cccn12 yielded an Imax [6] of 67%.

Oc1ccc(-c2nc3ccccc3n3cccc23)cc1 gave an IC50 [8] greater than 100 µM and an IC50 [5] greater than 100 µM.

COc1ccc2c(c1)nc(-c1ccc([N+](=O)[O-])cc1)c1cccn12 showed an IC50 [5] greater than 100 µM.

CCNc1ccc(-c2nc3ccccc3n3cccc23)cc1 was tested, and the Activity [1] was “Not Active”, the inhibition (Saccharomyces cerevisiae [9]) was “inactive” and the Activity (MCF7) was “Active”. For the same molecule, the Activity (HEK293 [10]) was “Non-toxic”, the “inhibition (INH)” value [11] was “Not Active” and the Activity (HEK293 [12]) was “Non-toxic”. The inhibition (Escherichia coli) was “inactive”, the Activity (HEK293 [13]) was “Non-toxic” and the inhibition (Saccharomyces cerevisiae [14]) was “inactive”. The Activity (HEK293 [15]) was “inactive”, the Activity (PC-3) was “Active” and the Imax [6] was 91%. For the same molecule, the Activity (U2OS) was “Active” and the Activity [16] was “Not Active”.

c1ccc2c(c1)nc(-c1ccc(N3CCCC3)cc1)c1cccn12 gave an IC50 [5] greater than 100 µM.

FC(F)(F)Oc1ccc(-c2nc3ccccc3n3cccc23)cc1 showed an IC50 [5] greater than 100 µM.

Work on CN(C)c1ccc(-c2nc3cc(F)c(F)cc3n3cccc23)cc1 yielded an IC50 [5] greater than 100 µM.

O=[N+]([O-])c1ccc(-c2nc3ccccc3n3cccc23)cc1 showed an IC50 [8] greater than 100 µM and an IC50 [5] greater than 100 µM.

CN(C)c1ccc(-c2nc3cc(F)ccc3n3cccc23)cc1 showed an IC50 [5] greater than 100 µM.

COc1ccc2c(c1)nc(-c1cccnc1)c1cccn12 showed an IC50 [8] greater than 100 µM and an Imax [6] of 74%.

For COc1ccc2c(c1)NC(c1ccc(N(C)C)cc1)c1cccn1-2 (racemic), the Imax [6] was 17%.
